# Source: ChEMBL document CHEMBL4028840, “6-Nitro-2,3-dihydroimidazo[2,1-b][1,3]thiazoles: Facile synthesis and comparative appraisal against tuberculosis and neglected tropical diseases” (Bioorg Med Chem Lett, 2017)
# What was measured:
# [1] = system: Trypanosoma brucei brucei; test: Anti-parasitic activity against Trypanosoma brucei brucei Squib-427 after 72 hrs by resazurin dye based fluorescence assay; type: functional
# Summary of the method: (§1)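 IC50 for growth inhibition of L. infantum, T. cruzi and T. brucei parasites, or for cytotoxicity toward human lung fibroblasts (MRC-5). Values are means of two or more independent experiments.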
# Trypanosoma cruzi = test: Anti-parasitic activity against Trypanosoma cruzi Tulahuen CL2 infected in human MRC5 cells after 7 days by chlorophenol red […]-D-galactopyranoside dye based assay; type: functional, cell-based; summary of the method: as §1
# [2] = system: Mycobacterium tuberculosis; test: Anti-tubercular activity against Mycobacterium tuberculosis H37Rv ATCC 27294 after 10 days under hypoxic condition by low-oxygen recovery assay; type: functional
# Summary of the method: (§2)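 M. tuberculosis H37Rv MIC measured in two assays: aerobic growth by MABA and hypoxic exposure by LORA. Each value is the mean of ≥2 independent determinations.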
# [3] = Cytotoxicity against human MRC5 SV2 cells after 72 hrs by resazurin dye based fluorescence assay; type: cell-based; summary of the method: as §1
# [4] = system: Mycobacterium tuberculosis; test: Anti-tubercular activity against Mycobacterium tuberculosis H37Rv ATCC 27294 after 7 days under aerobic condition by microplate alamar blue assay; type: functional; summary of the method: as §2
# Leishmania infantum = test: Anti-parasitic activity against Leishmania infantum MHOM/MA(BE)/67 amastigotes infected in mouse primary peritoneal macrophages after 5 days by giemsa staining based microscopic method; type: functional; summary of the method: as §1
# Vero = test: Cytotoxicity against African green monkey Vero cells after 72 hrs by MTS/PMS assay; type: cell-based; details: Chlorocebus sabaeus
# Summary of the method: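 VERO mammalian cells exposed for 72 h. Cytotoxicity IC50 comes from a single test.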
# [5] = Trypanosoma brucei, Squib-427, 72 h
# [6] = Trypanosoma cruzi, Tulahuen CL2, MRC5, 168 h
# [7] = Mycobacterium tuberculosis, H37Rv ATCC 27294, 240 h, read-out: MIC
# [8] = Mycobacterium tuberculosis, H37Rv ATCC 27294, 168 h, read-out: MIC
# [9] = Leishmania infantum, MHOM/MA(BE)/67, 120 h
Structure (SMILES),"IC50 [1, 5] [µM]",IC50 (Trypanosoma cruzi; [6]) [µM],"MIC [2, 7] [µM]","IC50 ([3]; Homo sapiens, MRC-5 SV2, 72 h) [µM]","MIC [4, 8] [µM]",IC50 (Leishmania infantum; [9]) [µM],IC50 (Vero) [µM],IC50 (Trypanosoma cruzi) [µM],IC50 [1] [µM],MIC [2] [µM],MIC [4] [µM],IC50 (Leishmania infantum) [µM],IC50 ([3]; mrc5 sv2) [µM]
CC1(COc2ccc(Oc3ccccc3)cc2)Cn2cc([N+](=O)[O-])nc2O1 (configuration not stated),28,1.9,24,> 64,0.79,–,–,–,–,–,–,–,–
O=[N+]([O-])c1cn2c(n1)SC(COc1ccc(Oc3ccccc3)cc1)C2 (configuration not stated),11,1.6,29,56,> 128,56,> 128,–,–,–,–,–,–
CC1(COc2ccc(-c3ccc(F)cc3)cc2)Cn2cc([N+](=O)[O-])nc2S1 (configuration not stated),> 64,0.21,> 64,> 64,0.21,> 64,> 128,–,–,–,–,–,–
CC1(COc2ccc(OC(F)(F)F)cc2)Cn2cc([N+](=O)[O-])nc2S1 (configuration not stated),> 64,0.38,10,> 64,0.49,> 64,> 128,–,–,–,–,–,–
CC1(CO)Cn2cc([N+](=O)[O-])nc2S1 (configuration not stated),–,–,> 128,–,10,–,–,–,–,–,–,–,–
CC1(COCc2ccc(-c3ccc(OC(F)(F)F)cc3)cc2)Cn2cc([N+](=O)[O-])nc2S1 (configuration not stated),2.8,0.14,> 64,> 64,1.4,56,–,–,–,–,–,–,–
CC1(COCc2ccc(-c3ccc(C(F)(F)F)cc3)cc2)Cn2cc([N+](=O)[O-])nc2S1 (configuration not stated),1.1,0.04,> 64,> 64,1.1,56,–,–,–,–,–,–,–
C[C@@]1(COCc2ccc(OC(F)(F)F)cc2)Cn2cc([N+](=O)[O-])nc2S1,> 64,1.6,51,> 64,6.1,> 64,52,–,–,–,–,–,–
O=[N+]([O-])c1cn2c(n1)SC(COCc1ccc(OC(F)(F)F)cc1)C2 (configuration not stated),> 64,0.87,15,> 64,4.4,64,> 128,–,–,–,–,–,–
CC1(COCc2ccc(Oc3ccccc3)cc2)Cn2c([N+](=O)[O-])cnc2S1 (configuration not stated),53,19,> 128,> 64,> 128,55,–,–,–,–,–,–,–
CC1(COCc2ccc(-c3ccc(F)cc3)cc2)Cn2cc([N+](=O)[O-])nc2S1 (configuration not stated),> 64,0.15,> 64,> 64,1.5,> 64,–,–,–,–,–,–,–
CC1(COc2ccc(Oc3ccccc3)cc2)Cn2cc([N+](=O)[O-])nc2S1 (configuration not stated),> 64,0.14,5.3,> 64,0.76,> 64,> 128,–,–,–,–,–,–
O=[N+]([O-])c1cn2c(n1)OC(COc1ccc(Oc3ccccc3)cc1)C2 (configuration not stated),> 64,3.1,> 128,19,0.96,3.4,> 128,–,–,–,–,–,–
CC1(COc2ccc(Oc3ccccc3)cc2)Cn2cc([N+](=O)[O-])nc2S1(=O)=O (configuration not stated),3.8,0.46,> 128,45,> 128,55,> 128,–,–,–,–,–,–
CC1(COCc2ccc(OC(F)(F)F)cc2)Cn2c([N+](=O)[O-])cnc2S1 (configuration not stated),22,7.3,59,47,55,> 64,45,–,–,–,–,–,–
O=[N+]([O-])c1cn2c(n1)SC(COc1ccc(OC(F)(F)F)cc1)C2 (configuration not stated),> 64,0.85,8.2,> 64,4.5,> 64,> 128,–,–,–,–,–,–
CC1(COCc2ccc(OC(F)(F)F)cc2)Cn2cc([N+](=O)[O-])nc2S1(=O)=O (configuration not stated),> 64,0.97,21,> 64,> 128,> 64,–,–,–,–,–,–,–
CC1(COc2ccc(OC(F)(F)F)cc2)Cn2cc([N+](=O)[O-])nc2S1(=O)=O (configuration not stated),> 64,1.8,15,> 64,14,> 64,> 128,–,–,–,–,–,–
CC1(COCc2ccc(OC(F)(F)F)cc2)Cn2cc([N+](=O)[O-])nc2[S+]1[O-] (stereo in doubt; 18),> 64,1.6,> 128,> 64,–,> 64,–,–,–,–,–,–,–
CC1(COCc2ccc(OC(F)(F)F)cc2)Cn2cc([N+](=O)[O-])nc2[S+]1[O-] (stereo in doubt; 19),–,–,–,–,> 128,–,–,3,–,–,–,–,–
CC1(COc2ccc(OC(F)(F)F)cc2)Cn2cc([N+](=O)[O-])nc2[S+]1[O-] (stereo in doubt; 38),–,–,–,–,–,–,–,1.7,41,58,26,–,–
CC1(COc2ccc(Oc3ccccc3)cc2)Cn2cc([N+](=O)[O-])nc2[S+]1[O-] (stereo in doubt; 39),–,–,–,53,–,55,> 128,0.19,0.36,>128,–,–,–
CC1(COc2ccc(Oc3ccccc3)cc2)Cn2cc([N+](=O)[O-])nc2[S+]1[O-] (stereo in doubt; 40),–,–,–,–,> 128,–,–,0.75,0.98,25,–,42,51
